According to ChEMBL document CHEMBL1140756, “Synthesis and antiviral activity of new dimeric inhibitors against HIV-1” (Bioorg Med Chem, 2008):
pEC50: −log10 of the molar value.

Columns and labels:
[1] = Selectivity index, ratio of CC50 for human MT4 cells to EC50 for wild type HIV1; type: functional
Summary of the method: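 CC50 from mock-infected MT-4 cells, read by MTT in parallel with the antiviral test, divided by EC50 for 50% protection from HIV-1 IIIB cytopathogenicity (MTT, day 4 input, 37 °C). Both values are means of at least two separate experiments.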

[2] = system: Human immunodeficiency virus 1; experiment: Antiviral activity against HIV1 HTLV-3B; type: functional, organism-based; conditions: Human immunodeficiency virus 1, HTLV-3B
Summary of the method: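 MT-4 cells (1×10^4 per well) in RPMI 1640 with 10% FCS, exposed to serial compound dilutions (DMSO stocks at 100 mM diluted in medium), then infected with HIV-1 IIIB at an input giving complete cytopathogenicity by day 4. Incubated at 37 °C; viability read by MTT. EC50 = dose giving 50% protection; mean of at least two experiments.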

[3] = system: Human immunodeficiency virus 1; experiment: Antiviral activity against HIV1 K103N/Y181C mutant; type: functional, organism-based
Summary of the method: (§1)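 Acute infection of MT-4 cells (1×10^4 per well) with NNRTI-resistant HIV-1 stocks (K103N+Y181C A17, Y181C N119, efavirenz-selected K103R+V179D+P225H) titrated in C8166 cells by syncytia scoring. Compounds were serially diluted from 100 mM DMSO stocks. Virus input gave full cytopathogenicity at day 4, 37 °C. Read-out was protection of viability by MTT, or p24 immunoassay.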

[4] = system: Human immunodeficiency virus 1; experiment: Antiviral activity against efavirenz-resistant HIV1; type: functional, organism-based; summary of the method: as §1
MT4 (Homo sapiens) = experiment: Cytotoxicity against mock-infected human MT4 cells by MTT assay
[5] = system: Human immunodeficiency virus 1; experiment: Antiviral activity against HIV1 Y181C mutant; type: functional, organism-based; summary of the method: as §1

Row | SMILES | Ratio CC50/EC50 [1] | pEC50 [2] | pEC50 [3] | pEC50 [4] | CC50 (MT4 (Homo sapiens)) [µM] | pEC50 [5]
1 | C#CCOCn1c(Cc2ccccc2C)c(CC)c(=O)[nH]c1=O | 82 | 6.40 | < 4.48 | < 4.48 | 33 | < 4.48
2 | CCc1c(Cc2cc(C)cc(C)c2)n(COCC#Cc2ccc(COCn3c(Cc4cc(C)cc(C)c4)c(CC)c(=O)[nH]c3=O)cc2)c(=O)[nH]c1=O | 53 | 6.52 | < 4.80 | < 4.80 | 16 | 5.40
3 | CCc1c(Cc2ccccc2C)n(COCC#CC#CCOCn2c(Cc3ccccc3C)c(CC)c(=O)[nH]c2=O)c(=O)[nH]c1=O | 1 | < 5.10 | < 5.10 | < 5.10 | 8 | < 5.10
4 | C#CCOCn1c(Cc2cc(C)cc(C)c2)c(CC)c(=O)[nH]c1=O | > 33300 | 8.52 | 5.92 | 4.80 | > 100 | 6.70
5 | O=C1Nc2ccc(Cl)cc2[C@@](C#CC2CC2)(C(F)(F)F)O1 [EFAVIRENZ] | – | – | 6.52 | – | 30 | 8.10
6 | CCOCn1c(Cc2ccccc2)c(C(C)C)c(=O)[nH]c1=O [EMIVIRINE] | >3333 | 7.52 | < 4.00 | 4.00 | > 100 | 4.70
7 | CCc1c(Cc2cc(C)cc(C)c2)n(COCc2ccc(C#C[C@@]3(O)CC[C@@H]4[C@H]5CCC6=CC(=O)CC[C@H]6[C@@H]5CC[C@]43CC)cc2)c(=O)[nH]c1=O | >250 | 6.40 | < 4.00 | < 4.00 | > 100 | 5.55
8 | CCc1c(Cc2cc(C)cc(C)c2)n(COCC#Cc2ccc(C#CCOCn3c(Cc4cc(C)cc(C)c4)c(CC)c(=O)[nH]c3=O)cc2)c(=O)[nH]c1=O | 30 | 5.55 | < 4.07 | < 4.07 | 85 | < 4.07
9 | CC[C@@]12CC[C@H]3C4CCC(=O)C=C4CC[C@@H]3[C@H]1CC[C@]2(O)C#CC#C[C@@]1(O)CC[C@@H]2[C@H]3CCC4=CC(=O)CCC4[C@@H]3CC[C@]21CC (some centres undefined) | 1 | < 4.55 | < 4.55 | < 4.55 | 28 | < 4.55
10 | CCc1c(Cc2cc(C)cc(C)c2)n(COCC#Cc2ccc(I)cc2)c(=O)[nH]c1=O | 220 | 6.70 | < 4.36 | < 4.36 | 44 | 5.00
11 | CCc1c(Cc2cc(C)cc(C)c2)n(COCc2ccc(I)cc2)c(=O)[nH]c1=O | 2714 | 8.15 | 6.05 | 6.10 | 19 | 7.00
12 | CCc1c(Cc2cc(C)cc(C)c2)n(COCC#CC#CCOCn2c(Cc3cc(C)cc(C)c3)c(CC)c(=O)[nH]c2=O)c(=O)[nH]c1=O | 18 | 6.30 | < 5.05 | < 5.05 | 9 | < 5.05
13 | CCc1c(Cc2cc(C)cc(C)c2)n(COCc2cn([C@H]3C[C@H](n4cc(C)c(=O)[nH]c4=O)O[C@@H]3CO)nn2)c(=O)[nH]c1=O | >1250 | – | 4.57 | 4.59 | > 100 | 5.10
